From ChEMBL document CHEMBL1123181 (J Med Chem, 1986) come the findings set out here.

A value given as a limit tells only on which side of the number the result lay.

The target in assay [1] is T1, Angiotensin-converting enzyme (Oryctolagus cuniculus, UniProt P12822).
T1 sequence (P12822 whole entry): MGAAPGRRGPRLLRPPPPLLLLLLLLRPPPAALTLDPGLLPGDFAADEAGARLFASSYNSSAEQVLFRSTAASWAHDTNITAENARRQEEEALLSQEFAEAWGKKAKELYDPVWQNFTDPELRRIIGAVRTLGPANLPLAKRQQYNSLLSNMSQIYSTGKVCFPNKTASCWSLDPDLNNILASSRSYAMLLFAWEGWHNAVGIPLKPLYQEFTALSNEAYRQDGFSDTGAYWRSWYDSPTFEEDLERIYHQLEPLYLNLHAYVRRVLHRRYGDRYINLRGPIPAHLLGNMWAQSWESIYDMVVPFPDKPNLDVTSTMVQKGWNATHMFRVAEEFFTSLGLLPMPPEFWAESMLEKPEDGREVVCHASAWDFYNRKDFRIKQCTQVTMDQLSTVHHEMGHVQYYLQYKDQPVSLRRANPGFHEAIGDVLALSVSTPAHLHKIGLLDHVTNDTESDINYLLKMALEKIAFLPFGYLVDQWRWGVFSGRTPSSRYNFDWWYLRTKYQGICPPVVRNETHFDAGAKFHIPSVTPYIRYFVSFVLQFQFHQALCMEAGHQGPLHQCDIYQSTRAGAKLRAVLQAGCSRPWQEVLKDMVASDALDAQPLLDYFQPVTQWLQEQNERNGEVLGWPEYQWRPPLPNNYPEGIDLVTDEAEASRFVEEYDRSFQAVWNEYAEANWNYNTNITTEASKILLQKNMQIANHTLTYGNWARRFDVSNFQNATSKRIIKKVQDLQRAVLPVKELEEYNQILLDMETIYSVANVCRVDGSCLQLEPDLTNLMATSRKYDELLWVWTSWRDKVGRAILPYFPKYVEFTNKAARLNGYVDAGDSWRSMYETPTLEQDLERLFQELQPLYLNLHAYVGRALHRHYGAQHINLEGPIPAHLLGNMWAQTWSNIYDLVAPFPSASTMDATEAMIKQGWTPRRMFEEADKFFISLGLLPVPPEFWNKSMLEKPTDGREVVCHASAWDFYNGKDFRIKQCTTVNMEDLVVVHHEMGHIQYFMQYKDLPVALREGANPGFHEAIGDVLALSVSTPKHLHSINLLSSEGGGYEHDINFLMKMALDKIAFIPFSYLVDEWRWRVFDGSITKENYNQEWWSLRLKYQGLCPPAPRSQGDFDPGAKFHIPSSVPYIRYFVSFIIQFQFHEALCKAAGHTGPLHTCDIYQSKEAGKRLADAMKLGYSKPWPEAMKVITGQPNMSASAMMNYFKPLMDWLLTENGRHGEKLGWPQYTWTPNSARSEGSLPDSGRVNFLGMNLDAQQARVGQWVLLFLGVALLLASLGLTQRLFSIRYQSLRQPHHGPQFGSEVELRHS
Nature of the assay: In vitro inhibition of Angiotensin I converting enzyme activity in rabbit lung. It counts as tissue-based. The conditions noted are these: read-out: I50.

The target in assay [2] is Angiotensin-converting enzyme (Rattus norvegicus) (UniProt P47820). Description: The time to 50% recovery of the angiotensin I response was measured after po administration at 1.5 mg/kg.
Angiotensin-converting enzyme (Rattus norvegicus), sequence (P47820 whole entry, looked up): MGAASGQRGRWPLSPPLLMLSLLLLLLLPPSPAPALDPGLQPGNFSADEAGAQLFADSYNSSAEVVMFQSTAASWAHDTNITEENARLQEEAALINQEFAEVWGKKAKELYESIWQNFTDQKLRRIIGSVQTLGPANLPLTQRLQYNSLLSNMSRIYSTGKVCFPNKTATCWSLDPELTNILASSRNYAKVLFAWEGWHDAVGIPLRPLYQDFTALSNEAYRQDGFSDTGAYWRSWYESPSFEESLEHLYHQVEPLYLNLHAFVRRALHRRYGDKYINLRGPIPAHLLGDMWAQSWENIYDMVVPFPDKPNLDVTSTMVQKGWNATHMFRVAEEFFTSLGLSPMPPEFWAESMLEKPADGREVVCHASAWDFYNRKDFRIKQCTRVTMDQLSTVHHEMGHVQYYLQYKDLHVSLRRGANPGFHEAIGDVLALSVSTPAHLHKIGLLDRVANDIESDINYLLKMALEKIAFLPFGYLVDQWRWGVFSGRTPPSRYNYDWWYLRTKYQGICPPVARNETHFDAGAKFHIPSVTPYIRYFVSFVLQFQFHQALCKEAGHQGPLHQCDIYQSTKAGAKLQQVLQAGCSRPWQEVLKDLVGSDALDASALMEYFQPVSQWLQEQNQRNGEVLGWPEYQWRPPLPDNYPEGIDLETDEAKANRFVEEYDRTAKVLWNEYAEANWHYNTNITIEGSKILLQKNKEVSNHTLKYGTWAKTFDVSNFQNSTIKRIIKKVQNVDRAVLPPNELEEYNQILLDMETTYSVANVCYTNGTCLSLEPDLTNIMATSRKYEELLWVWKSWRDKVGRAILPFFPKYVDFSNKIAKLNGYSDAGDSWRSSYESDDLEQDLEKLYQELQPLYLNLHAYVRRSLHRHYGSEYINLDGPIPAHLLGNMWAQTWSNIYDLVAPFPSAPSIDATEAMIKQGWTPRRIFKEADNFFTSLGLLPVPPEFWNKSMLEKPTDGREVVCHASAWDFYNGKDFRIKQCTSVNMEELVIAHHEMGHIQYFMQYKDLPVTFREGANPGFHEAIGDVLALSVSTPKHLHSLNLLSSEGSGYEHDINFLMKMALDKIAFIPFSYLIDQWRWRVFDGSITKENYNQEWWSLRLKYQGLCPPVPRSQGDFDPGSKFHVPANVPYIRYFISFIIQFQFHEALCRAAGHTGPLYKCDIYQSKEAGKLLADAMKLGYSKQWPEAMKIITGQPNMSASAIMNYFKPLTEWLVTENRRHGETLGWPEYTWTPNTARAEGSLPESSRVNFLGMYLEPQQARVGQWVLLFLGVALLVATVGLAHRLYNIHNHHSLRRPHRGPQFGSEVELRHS
Assay [3] has the same target. Description: Percentage inactivation of the angiotensin I induced vasopressor response in normotensive conscious rats after po administration at dose 1.5 mg/kg; 20-34.
The test system of assay [4] is Rattus norvegicus. Nature of the assay: Time taken by the compound to change arterial pressure outside the control area at a dose of 30mg/kg, po. The format is functional, Artery.
The target in assay [5] is Angiotensin-converting enzyme (Rattus norvegicus) (UniProt P47820). Description: Percentage inactivation of the angiotensin I induced vasopressor response in normotensive conscious rats after po administration at dose 0.058 mg/kg; 65-70.
The subject of assay [6] is Rattus norvegicus. Nature of the assay: Maximum percent change in mean arterial pressure by the compound over control after po administration at 30 mg/kg dosage. The format is functional, Artery. The essentials: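 Spontaneously hypertensive rats kept on a sodium-deficient diet received the agent orally. Value = maximum % change in mean arterial pressure over control. Duration = time outside a control area, defined as the means ±2 SD of arterial pressure and heart rate readings from 45 control rats.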

For assay [7], the target named is Angiotensin-converting enzyme (Rattus norvegicus) (UniProt P47820). Description: The time to 50% recovery of the angiotensin I response was measured after po administration at 0.3 mg/kg.
The target of assay [8] is T1, Angiotensin-converting enzyme. Nature of the assay: In vitro inhibition of Angiotensin I converting enzyme activity at pH 8.5 in rabbit lung. It counts as tissue-based. The conditions noted are these: read-out: I50.
Assay [9] has the same target. Nature of the assay: Inhibition of the activity of rabbit lung Angiotensin I converting enzyme. The essentials: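 Rabbit lung acetone-powder ACE, crude and dialyzed. Enzyme was added to substrate ± inhibitor and the reaction stopped with HCl after 10 min. Hippuric acid was extracted into AcOEt and read at 228 nm.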
The target in assay [10] is Angiotensin-converting enzyme (Rattus norvegicus) (UniProt P47820). Description: Percentage inactivation of the angiotensin I induced vasopressor response in normotensive conscious rats after po administration at dose 0.08 mg/kg; 80-85.
For assay [11] the target is unchanged. Description: The time to 50% recovery of the angiotensin I response was measured after po administration at 0.30 mg/kg.
For assay [12] the target is unchanged. Description: Percentage inactivation of the angiotensin I induced vasopressor response in normotensive conscious rats after po administration at dose 0.15 mg/kg; 85-96.
Assay [13] has the same target. Description: The time to 50% recovery of the angiotensin I response was measured after po administration at 0.15 mg/kg; 60-140.
Assay [14] shares this target. Nature of the assay: Percentage inactivation of the angiotensin I induced vasopressor response in normotensive conscious rats after po administration at dose 1.5 mg/kg; 17-24. The settings on record: at 1.5 mg/kg.
For assay [15] the target is unchanged. Nature of the assay: The time to 50% recovery of the angiotensin I response was measured after po administration at 1.5 mg/kg; 20-80.
For assay [16] the target is unchanged. Description: Percentage inactivation of the angiotensin I induced vasopressor response in normotensive conscious rats after po administration at dose 1.5 mg/kg; 43-64.
Assay [17] has the same target. Description: The time to 50% recovery of the angiotensin I response was measured after po administration at 1.5 mg/kg; 20-50.
For assay [18] the target is unchanged. Description: Percentage inactivation of the angiotensin I induced vasopressor response in normotensive conscious rats after po administration at dose 1.5 mg/kg; 14-21.
Assay [19] has the same target. Nature of the assay: Percentage inactivation of the angiotensin I induced vasopressor response in normotensive conscious rats after po administration at dose 1.5 mg/kg; 3-5.
Assay [20] shares this target. Nature of the assay: Percentage inactivation of the angiotensin I induced vasopressor response in normotensive conscious rats after po administration at dose 1.5 mg/kg; 14-16.
The target is the same in assay [21]. Description: The time to 50% recovery of the angiotensin I response was measured after po administration at 1.5 mg/kg; 10-60.
Assay [22] shares this target. Nature of the assay: Percentage inactivation of the angiotensin I induced vasopressor response in normotensive conscious rats after po administration at dose 1.5 mg/kg; 0-29.
Assay [23] shares this target. Nature of the assay: The time to 50% recovery of the angiotensin I response was measured after po administration at 1.5 mg/kg; 0-30.
Assay [24] shares this target. Nature of the assay: Percentage inactivation of the angiotensin I induced vasopressor response in normotensive conscious rats after po administration at dose 1.50 mg/kg; 73-79.
The target is the same in assay [25]. Description: Percentage inactivation of the angiotensin I induced vasopressor response in normotensive conscious rats after po administration at dose 0.15 mg/kg; 24-49.
Assay [26] shares this target. Nature of the assay: The time to 50% recovery of the angiotensin I response was measured after po administration at 0.15 mg/kg; 10-30.
Assay [27] has the same target. Description: The time to 50% recovery of the angiotensin I response was measured after po administration at 1.5 mg/kg; 30-50.

Consider `CC1SC(=O)C(C)(C)N(C2CCCC2)C1=O` (centres undefined), for which the IC50 in [1] came out at 90000 nM. Besides, the Duration in assay [2] came to 20 min. The inhibition in assay [3] turned out to be 20%.

For the compound `C[C@H](CSC(=O)C(C)(C)C)C(=O)N(CC(=O)O)C1CCCC1` [PIVOPRIL], the Duration with Rattus norvegicus [4] is over 24 h; in assay [7], 60 min. The compound also displayed an inhibition in assay [5] of 50%. In addition, the MAP in the assay with Rattus norvegicus [6] is recorded as -30%. Besides, the IC50 in assay [8] was determined as 17 nM.

`CC(=O)S[C@H](C)C(=O)N1CSC[C@H]1C(=O)O`: in assay [9], the IC50 was 37000 nM.

`C[C@H]1CSC(=O)[C@@H]2Cc3ccccc3CN2C1=O`: in assay [1], the IC50 came to 800 nM.

With `CCOC(=O)[C@H](CCc1ccccc1)N[C@@H](C)C(=O)N1CCC[C@H]1C(=O)O`, the inhibition in [10] was 50%. The Duration was over 24 h in the assay on Rattus norvegicus [4] and 210 min in assay [11]. Moreover, the MAP in the assay on Rattus norvegicus [6] is -38%.

In assay [9], `CC(S)C(=O)N(C1CCCC1)C(C)C(=O)O` (centres undefined) came in with an IC50 of 6800 nM.

As for `CC1CSC(=O)[C@@H]2Cc3ccccc3CN2C1=O` (some centres undefined), the IC50 in assay [1] was 18 nM; in assay [8], 45 nM.

Turning to `CC(=O)SC(C)C(=O)N(CC(=O)O)c1ccc(C)cc1` (centres undefined), the IC50 in assay [9] amounted to 180 nM.

In the case of `CC1SC(=O)CNC1=O` (centres undefined), the IC50 in [1] and in assay [8] was 1900 nM each time.

For the compound `CC(S)C(=O)N(CC(=O)O)C1CCCC1` (centres undefined), the IC50 in assay [9] amounted to 57 nM.

Take `CC1CSC(=O)CN(C2CC3CCC2C3)C1=O` (centres undefined): the results for the IC50 in assay [1] and in assay [8] were 12 nM and 25 nM, respectively. The same compound came in with an inhibition in assay [12] of 85%. The Duration in assay [13] came to 60 min.

Consider `CC(=O)SC(C)C(=O)N(C1CCCC1)C(C)C(=O)O` (centres undefined), for which the IC50 in [9] is 6800 nM.

`CC(=O)SC(C)C(=O)N1C(C(=O)O)C(C)(C)SC1(C)C` (centres undefined): the IC50 in assay [9] is over 100000 nM.

`CC(=O)S[C@@H](C)C(=O)N1CSC[C@H]1C(=O)O`: the IC50 in [9] turned out to be 1700 nM.

As for `CC(=O)SC(C)C(=O)N1Cc2ccccc2CC1(C)C(=O)O` (centres undefined), in assay [9], the IC50 was over 100000 nM.

For the compound `CC1SC(=O)[C@@H]2CCCN2C1=O` (some centres undefined), in assay [1], the IC50 is 33000 nM. Further, in [2], the Duration is 10 min. In addition, the inhibition in assay [14] came to 17%.

Consider `CC1CSC(=O)[C@@H]2CSCN2C1=O` (some centres undefined), for which the Duration in [15] is 20 min. The IC50 in assay [1] came to 47 nM; in [8], 58 nM. The inhibition in assay [16] came to 43%.

As to `CC(S)C(=O)N1CSC[C@H]1C(=O)O` (stereo in doubt; 37b(R,R)), the IC50 in assay [9] worked out at 10000 nM.

Consider `CC1SC(=O)C2N(C1=O)C(C)(C)SC2(C)C` (centres undefined), for which the IC50 is over 100000 nM in [1] and 21000 nM in [8]. For the same compound, the Duration in [17] was 20 min. Also, the inhibition in assay [18] stood at 14%.

Take `CC1SC(=O)C(C)N(C2CCCC2)C1=O` (centres undefined): the figures for the IC50 in [1] and in assay [8] were 27000 nM and 6800 nM, respectively. The compound further had an inhibition in [19] of 3%.

The compound `CC(S)C(=O)N1C(C(=O)O)C(C)(C)SC1(C)C` (centres undefined) yielded an IC50 in assay [9] of 21000 nM.

As to `C[C@H](CS)C(=O)N1CCC[C@H]1C(=O)O` [CAPTOPRIL], the MAP with Rattus norvegicus [6] was -30%.

With `CC(S)C(=O)N1CSC[C@H]1C(=O)O` (stereo in doubt; 37b(S,R)), in [9], the IC50 was 140 nM.

With `C[C@@H]1SC(=O)[C@@]2(C)Cc3ccccc3CN2C1=O`, the IC50 in assay [1] and in assay [8] was over 100000 nM in each case. Further, in assay [20], the inhibition amounted to 14%. The same compound gave a Duration in assay [21] of 10 min.

Regarding `Cc1ccc(N(CC(=O)O)C(=O)C(C)S)cc1` (centres undefined), the IC50 in [9] turned out to be 26 nM.

`CC(=O)SC(C)C(=O)N(C1CCCC1)C(C)(C)C(=O)O` (centres undefined): in assay [9], the IC50 is 95000 nM.

As for `CC1CSC(=O)C2N(C1=O)C(C)(C)SC2(C)C` (centres undefined), the IC50 in assay [1] turned out to be 50000 nM; in assay [8], 15000 nM. Also, the inhibition in assay [22] stood at 0%. In assay [23], this compound yielded a Duration of 0 min.

`CC(=O)SC(C)C(=O)N(CC(=O)O)C1CCCC1` (centres undefined): the IC50 in assay [9] was determined as 510 nM.

For the compound `CC1SC(=O)CN(C2CCCC2)C1=O` (centres undefined), the IC50 in [1] was found to be 150 nM; in [8], 57 nM. The inhibition in assay [24] turned out to be 73%; in assay [25] it was 24%. The Duration turned out to be 10 min in [26] and 30 min in [27].

The inhibition is the relative decrease from the control value, in per cent.
